Laboratory results reported in PubChem BioAssay.
Activity calls are given as the source filed them.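 The calls were made as follows, unless noted: active = viability at or under a set limit in both replicates, limit being median viability minus 3 SD (cut at about 48% in these data, passing the limit was not always enough); inconclusive = at or under the limit in just one replicate; inactive = at or above the limit in both replicates.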

How the values were obtained:
[1] = SK-BR-3 cell growth inhibitors, pilot screen, 24 h, human (AID 572;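 active = viability at or below 10% of carrier control in both of two separate runs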;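 also: compound exposure lasted between 18 and 24 h rather than exactly 24 h; 100% = carrier-treated control wells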); conditions: SK-BR-3 viability, CellTiter-Glo luminescence, at 10 µM, stronger effect = lower value
[2] = HUVEC growth inhibition – cell-based, human, primary screen (AID 575;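 active = viability at or below 30% in both replicate assays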;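 also: 100% = median of untreated cell wells with 0.1% DMSO on each plate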); conditions: HUVEC proliferation, CellTiter-Glo luminescence, 72 h; at 10 µM; stronger effect = lower value
Method in brief: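 System: primary human umbilical vein endothelial cells; Quantity: 1250 endothelial cells in each well; Buffer or medium: supplemented EBM, 2% fetal bovine serum; Doses: one dose, 10 µM final, 0.1% DMSO; Incubation: 72 h compound incubation; Technique: ATP-based CellTiter-Glo luminescent read; Evaluation: percent of median DMSO-control luminescence; Controls: vehicle and MePR control wells.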

[3] = growth inhibitors of H69AR lung tumor, primary screen, human, duplicate replicates (AID 580); conditions: H69AR lung tumor cells viability, ATP luminescence, 72 h; at 10 µM; stronger effect = lower value;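 also: 100% = mean luminescence of untreated wells and 0% = no signal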
[4] = reversal of MRP1-mediated doxorubicin resistance, pilot screen, H69AR cells, doxorubicin co-treatment (AID 601;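 active = viability loss from added drug above about 55%, and viability with drug at most 40%, in both replicates, limit read from the data, passing the limit was not always enough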); conditions: CellTiter-Glo, 72 h, at 10 µM; for differential viability (reversal): stronger effect = higher value
[5] = 384-well plate pilot, post-Golgi transport modulator project, inhibition of yeast transport mutant growth (AID 636; in the data active = inhibition above about 31%); conditions: absorbance 615 nm, about 18 h, stronger effect = higher value
[6] = growth suppression of yeast trafficking mutant, preliminary HTS, modulators of trafficking downstream of Golgi apparatus project, 1536-format plate, OD 615 nm (AID 637; in the data active = inhibition above about 30%); conditions: yeast transport mutant growth, absorbance 615 nm, 18 h; stronger effect = higher value
[7] = H69AR cells + 2 uM doxorubicin, measured here: viability with 2 uM doxorubicin, stronger effect = lower value
[8] = H69AR cells, compound alone cytotoxicity

| SMILES | viability [1] | viability [2] | viability [3] | differential viability (reversal) ([4]; H69AR cells + 2 uM doxorubicin) | viability [4, 7] | viability [4, 8] | inhibition [5] | inhibition [6] |
| --- | --- | --- | --- | --- | --- | --- | --- | --- |
| O=C(Nc1ccc(Cl)c(C(F)(F)F)c1)N1CCCC(O)C1 (configuration not stated) | 98% (inactive) | 107% (inactive) | 105% (inactive) | 20.9% (inactive) | 83.6% | 105% | -0.78% (inactive) | -6.23% (inactive) |
| c1cc2c(cc1Nc1nc(-c3ccc4c(c3)OCO4)cs1)OCCO2 | 97% (inactive) | 72.6% (inactive) | 90.5% (inactive) | -8.93% (inactive) | 99.4% | 90.5% | -4.19% (inactive) | -10% (inactive) |
| O=C(NC1CCS(=O)(=O)C1)OC1CCCCC1 (configuration not stated) | 75% (inactive) | 111% (inactive) | 93.4% (inactive) | -10.9% (inactive) | 104% | 93.4% | -0.82% (inactive) | 1.82% (inactive) |
| O=C(Nc1ccc(NC(=O)C2CC2)cn1)c1ccccc1Cl | 101% (inactive) | 98.7% (inactive) | 98.5% (inactive) | 7.09% (inactive) | 91.4% | 98.5% | -2.13% (inactive) | -2.91% (inactive) |
| Cc1cc(NC(=O)CSc2nc(C3CCCCC3)nc3ccccc23)no1 | 101% (inactive) | 99.8% (inactive) | 80% (inactive) | 16.2% (inactive) | 63.9% | 80% | -0.8% (inactive) | -2% (inactive) |
| CC(=O)OCC(=O)[C@@]1(O)CC[C@H]2[C@@H]3CCC4=CC(=O)C=C[C@]4(C)[C@H]3[C@@H](O)C[C@@]21C | 82% (inactive) | 91.5% (inactive) | 91.1% (inactive) | -7.15% (inactive) | 98.2% | 91.1% | 1.56% (inactive) | -1.83% (inactive) |
| Cc1cccc(NC(=O)CSc2nnc(-c3ccccc3C)o2)c1 | 87% (inactive) | 107% (inactive) | 75.4% (inactive) | 3.35% (inactive) | 72% | 75.4% | -5.95% (inactive) | -7.27% (inactive) |
| CC(C)NCC(O)COc1cccc2[nH]ccc12 (configuration not stated) | 111% (inactive) | 78.3% (inactive) | 99.2% (inactive) | -1.55% (inactive) | 101% | 99.2% | -3.25% (inactive) | -3.17% (inactive) |
| O=S(=O)(NCC1CCCO1)c1ccc2c(c1)OCCO2 (configuration not stated) | 128% (inactive) | 98% (inactive) | 97.6% (inactive) | 0.805% (inactive) | 96.8% | 97.6% | 0.41% (inactive) | -5.48% (inactive) |
| CCCC1Cc2c(sc3ncnc(N)c23)CO1 (configuration not stated) | 111% (inactive) | 94.5% (inactive) | 90.9% (inactive) | -10.3% (inactive) | 101% | 90.9% | -0.14% (inactive) | -0.73% (inactive) |
| Cc1[nH]nc(-c2ccc(O)c(C)c2O)c1-c1cnn(-c2ccccc2)c1 | 93% (inactive) | 85.4% (inactive) | 94.2% (inactive) | 12% (inactive) | 82.1% | 94.2% | -4.52% (inactive) | -3.27% (inactive) |
| Cc1nc2cc(C(=O)O)ccc2n1-c1ccc(F)cc1F | 120% (inactive) | 94.3% (inactive) | 101% (inactive) | 7.17% (inactive) | 93.7% | 101% | -4.42% (inactive) | 2.62% (inactive) |
| O=C1CC(c2ccccc2)NC(=O)N1 (configuration not stated) | 78% (inactive) | 105% (inactive) | 98.8% (inactive) | 2.63% (inactive) | 96.1% | 98.8% | -7.26% (inactive) | -0.36% (inactive) |
| COc1ccc(CCN2CC(O)=C(c3nc4ccccc4c(=O)[nH]3)C2=N)cc1OC | 105% (inactive) | 85.6% (inactive) | 80.8% (inactive) | -4.8% (inactive) | 85.6% | 80.8% | -1.95% (inactive) | 1.8% (inactive) |
| COC(=O)Cc1cc(=O)n(-c2ccccc2)[nH]1 | 95% (inactive) | 91.2% (inactive) | 87.9% (inactive) | -0.48% (inactive) | 88.4% | 87.9% | -9.45% (inactive) | 0.73% (inactive) |
| Cc1cc2c(c(=O)n1C)C(Cc1ccccc1)C(C#N)=C(N)O2 (configuration not stated) | 95% (inactive) | 109% (inactive) | 95.1% (inactive) | 9.48% (inactive) | 85.6% | 95.1% | -5.54% (inactive) | 2.55% (inactive) |
| CCOC(=O)CSc1nnc(-c2ccc(NS(=O)(=O)c3ccc(C)cc3)cc2)o1 | 87% (inactive) | 56% (inactive) | 91.5% (inactive) | 5.14% (inactive) | 86.4% | 91.5% | -4.29% (inactive) | -5.67% (inactive) |
| CCOC(=O)c1oc2cc(OCC(N)=O)ccc2c(=O)c1-c1ccc(OC)c(OC)c1 | 65% (inactive) | 88.1% (inactive) | 99% (inactive) | -2.63% (inactive) | 102% | 99% | -7.67% (inactive) | -0.55% (inactive) |
| Cc1cccc(NC(=O)C2CCCN(C(=O)Nc3ccccc3)C2)c1C (configuration not stated) | 88% (inactive) | 102% (inactive) | 96.2% (inactive) | 5.37% (inactive) | 90.8% | 96.2% | -1.04% (inactive) | 3.11% (inactive) |
| CCOc1ccccc1N1CC(O)=C(c2nc3ccccc3s2)C1=N | 97% (inactive) | 49.4% (inactive) | 14.5% (active) | -45.7% (inactive) | 60.2% | 14.5% | 1.47% (inactive) | 2.36% (inactive) |
| CC1CN(S(=O)(=O)c2ccc(Cl)c(C(F)(F)F)c2)CC(C)O1 (configuration not stated) | 68% (inactive) | 111% (inactive) | 100% (inactive) | 8.69% (inactive) | 91.8% | 100% | -9.32% (inactive) | 2% (inactive) |
| COc1ccc(C(=O)Nc2cccnc2)cc1C(=O)Nc1cccnc1 | 150% (inactive) | 79.9% (inactive) | 97.4% (inactive) | 2.72% (inactive) | 94.6% | 97.4% | 7.53% (inactive) | -3% (inactive) |
| COc1ccccc1-n1cnc2cc(NS(=O)(=O)c3ccccc3)ccc21 | 62% (inactive) | 101% (inactive) | 87.1% (inactive) | -0.69% (inactive) | 87.8% | 87.1% | -3.15% (inactive) | -6.55% (inactive) |
| CC(C)n1nnnc1SCC(=O)Nc1ccccc1N1CCOCC1 | 53% (inactive) | 98.4% (inactive) | 98.5% (inactive) | -0.48% (inactive) | 99% | 98.5% | -5.75% (inactive) | 2.73% (inactive) |
